Experimental data published in PMC4251658 (Biochemistry, 2012).
Several values for one entry are separate records, joined by “and”; a condition that tells them apart may be missing. Equal entries are not always repeated. Where two headings read alike, the source gives them in different places. Marks after values point to notes of the source that are not given here.

Assays:
[1] = molecular target: T1, PCP hydroxylase (Sphingobium chlorophenolicum, UniProt P42535); assay: Hydrogen peroxide assay; assay type: biochemical; settings: 100 μM substrate, 160 μM NADPH
T1 sequence (P42535 1-538): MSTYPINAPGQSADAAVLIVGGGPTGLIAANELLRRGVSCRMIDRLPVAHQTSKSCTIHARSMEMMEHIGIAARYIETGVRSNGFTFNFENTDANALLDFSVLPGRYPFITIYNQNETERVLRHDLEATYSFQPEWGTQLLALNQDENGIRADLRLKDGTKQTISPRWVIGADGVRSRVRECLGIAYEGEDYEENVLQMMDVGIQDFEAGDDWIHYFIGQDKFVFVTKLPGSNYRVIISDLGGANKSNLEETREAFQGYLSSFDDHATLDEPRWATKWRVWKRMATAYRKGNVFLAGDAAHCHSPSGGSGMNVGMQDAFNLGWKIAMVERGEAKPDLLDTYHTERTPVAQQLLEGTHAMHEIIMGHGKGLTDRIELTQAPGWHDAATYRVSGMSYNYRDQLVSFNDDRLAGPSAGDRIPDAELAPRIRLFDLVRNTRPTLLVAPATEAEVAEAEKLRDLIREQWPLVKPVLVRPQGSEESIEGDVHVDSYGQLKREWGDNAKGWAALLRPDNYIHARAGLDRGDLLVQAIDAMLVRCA
How it was run: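 Reaction samples or H2O2 standards were added to freshly prepared reagent (250 μM Fe(II) ammonium sulfate, 25 mM H2SO4, 100 μM xylenol orange, 100 mM sorbitol) and incubated 30–45 min at room temperature. A560 was read against a prior standard curve. Reactions contained substrate or effector (100 μM) and NADPH (160 μM), run in triplicate; average rates came from at least three separate experiments.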

[2] = molecular target: T1, PCP hydroxylase; assay type: biochemical; settings: 100 μM substrate, 160 μM NADPH
[3] = molecular target: T1, PCP hydroxylase; assay: HPLC analysis of the products formed by PCP hydroxylase; assay type: biochemical; settings: for TCHQ, reaction components after 1 min incubation at room temperature / THTH, reaction components after 1 min incubation at room temperature / PCP, reaction components after 1 min incubation at room temperature / TCP, reaction components after 1 min incubation at room temperature: reactant 100 μM, PCP hydroxylase 10 μM, NADPH 300 μM
How it was run: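 His6-tagged enzyme expressed in E. coli M15(pReP4). Substrate (100 μM) in 50 mM potassium phosphate pH 7.5 with 25 μM ascorbate, plus 6 mM β-ME where included to trap TCBQ as THTH. Enzyme (10 μM) and NADPH (300 μM) added as indicated, 1 min at room temperature. Quenched into ethyl acetate with p-nitrophenol internal standard, dried, redissolved in TFA/acetonitrile; HPLC detection at 295, 310 and 350 nm.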

[4] = molecular target: T1, PCP hydroxylase; assay: Determination of dissociation constants by absorbance spectroscopy; assay type: binding; settings: titration at constant enzyme concentration
[5] = molecular target: T1, PCP hydroxylase; assay: Spectroscopic assays of enzyme activity, steady-state kinetic parameters; assay type: biochemical; settings: 160 μM NADPH; for kcat for hydroxylation reaction: in the presence of 6 mM β-ME, ambient O2 (apparent)
[6] = phenolic proton, in solution; cited from earlier work
[7] = system: PCP hydroxylase; settings: cited from earlier work
[8] = molecular target: the molecule itself; assay: SEC
[9] = in the presence of 5 mM ascorbate

With `Oc1cc(Cl)cc(Cl)c1` [3,5-DCP, 3,5-dichlorophenol] the H2O2 appearance [1] was 0.0029 ± 0.0006 s⁻¹, the NADPH disappearance [2] was 0.0079 ± 0.0016 s⁻¹ and the Product appearance [2] was “none”. The “extent of uncoupling (in words)” value [2] was “complete uncoupling”.

For `Oc1c(Cl)c(Cl)c(O)c(Cl)c1Cl` [TCHQ, tetrachlorohydroquinone], the “conversion to THTH” value ([3]; incubation with the enzyme in the presence of NADPH and β-ME for one minute) was 23%, the “TCHQ, reaction components after 1 min incubation at room temperature” value (shortened to “TCHQ, reaction components”) ([3]; β-ME 6, 25 μM ascorbate) was 77 ± 2 and the “THTH, reaction components after 1 min incubation at room temperature” value (“THTH, reaction components” for short) ([3]; β-ME 6, 25 μM ascorbate) was 23 ± 2. For the same molecule, the “Dissociation constants (in words)” value [4] was “low micromolar range”, the H2O2 appearance [1] was 0.035 ± 0.005 s⁻¹ and the NADPH /product ([2]; in the presence of 6 mM β-ME) was 6.3^c. The NADPH disappearance ([2]; in the presence of 6 mM β-ME) was 0.030 ± 0.003^c s^−1, the Product appearance ([2]; in the presence of 6 mM β-ME) was 0.0048 ± 0.0004^c s^−1 and the “concentration above which substrate inhibition is seen” value ([5]; 6 mM β-ME) was greater than 40 µM. The “kcat for hydroxylation reaction” value [5] was > 0.015^a,b s^−1.

In the case of `Oc1c(Cl)c(Cl)c(Cl)c(Cl)c1Cl` [PCP, pentachlorophenol], the “PCP, reaction components after 1 min incubation at room temperature” value ([3]; no β-ME, 25 μM ascorbate) is reported as 75 ± 1, the “TCHQ, reaction components” value ([3]; no β-ME, 25 μM ascorbate) is reported as 18 ± 1 and the “PCP, reaction components after 1 min incubation at room temperature” value ([3]; β-ME 6, 25 μM ascorbate) is reported as 70 ± 2. The “THTH, reaction components” value ([3]; β-ME 6, 25 μM ascorbate) was 28 ± 2, the H2O2 appearance [1] was 0.0070 ± 0.0009 s⁻¹ and the NADPH /product [2, 9] was 1.3^b. The NADPH disappearance [2, 9] was 0.025 ± 0.001^b s^−1, the Product appearance [2, 9] was 0.020 ± 0.003^b s^−1 and the pKa [6] was 4.5. For the same molecule, the “kcat for hydroxylation reaction” value [5] was 0.024 s^−1 and 0.024 ± 0.002^a,b s^−1, the “NADPH consumed for each PCP consumed” value [7] was 2 equivalents and the “O2 consumed for each PCP consumed” value [7] was 1.4 equivalents.

In the case of `Oc1ccc(Cl)c(Cl)c1` [3,4-DCP], the NADPH disappearance [2] is reported as 0.0045 ± 0.0010 s⁻¹, the Product appearance [2] is reported as “none” and the “extent of uncoupling (in words)” value [2] is reported as “complete uncoupling”.

With `Oc1c(Cl)c(Cl)cc(Cl)c1Cl` [TCP, 2,3,5,6-tetrachlorophenol] the “TCHQ, reaction components” value ([3]; no β-ME, 25 μM ascorbate) was 78 ± 11, the “TCP, reaction components after 1 min incubation at room temperature” value ([3]; no β-ME, 25 μM ascorbate) was 10 ± 1 and the “TCHQ, reaction components” value ([3]; β-ME 6, 25 μM ascorbate) was 75 ± 8. The “TCP, reaction components after 1 min incubation at room temperature” value ([3]; β-ME 6, 25 μM ascorbate) was 10 ± 1, the “THTH, reaction components” value ([3]; β-ME 6, 25 μM ascorbate) was 9 ± 1 and the “Dissociation constants (in words)” value [4] was “low micromolar range”. The H2O2 appearance [1] was 0.0132 ± 0.008 s⁻¹, the NADPH /product [2] was 1.5 and the NADPH disappearance [2] was 0.111 ± 0.018 s⁻¹. For the same molecule, the Product appearance [2] was 0.076 ± 0.008 s⁻¹ and the “Hill coefficient nH” value [5] was 2.

With `Oc1cc(Cl)c(Cl)c(Cl)c1` [3,4,5-triCP, 3,4,5-trichlorophenol] the NADPH disappearance [2] was 0.012 ± 0.001 s⁻¹, the Product appearance [2] was “none” and the “extent of uncoupling (in words)” value [2] was “complete uncoupling”.

`Oc1c(Cl)cccc1Cl` [2,6-DCP, 2,6-dichlorophenol] showed an H2O2 appearance [1] of 0.0011 ± 0.0002 s⁻¹, an NADPH /product [2] of 0.9 and an NADPH disappearance [2] of 0.051 ± 0.004 s⁻¹. For the same molecule, the Product appearance [2] was 0.060 ± 0.002 s⁻¹ and the “extent of uncoupling (in words)” value [2] was “no uncoupling”.

For `Oc1c(Cl)cc(Cl)cc1Cl` [2,4,6-triCP, 2,4,6-trichlorophenol], the H2O2 appearance [1] was 0.0012 ± 0.0002 s⁻¹, the NADPH /product [2, 9] was 1.5^b and the NADPH disappearance [2, 9] was 0.0048 ± 0.003^b s^−1. The Product appearance [2, 9] was 0.0033 ± 0.0002^b s^−1.

B1: His6-tagged PCP hydroxylase (pentachlorophenol hydroxylase, PcpB) (enzyme, Sphingobium chlorophenolicum, UniProt P42535 1-538, looked up)
chain: T1 sequence (P42535 1-538)
With B1 the “stoichiometry N” value [8] was 2.
